The results in this text go back to ChEMBL document CHEMBL1147244, “Constituents of the Vietnamese medicinal plant Streptocaulon juventas and their antiproliferative activity against the human HT-1080 fibrosarcoma cell line” (J Nat Prod, 2003).

This assay concerns HT-1080. Briefly: Antiproliferative activity against human HT1080 cells after 72 hrs by MTT assay. Type of assay: functional, cell-based. Particulars: HT-1080, 72 h. In a few lines: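 HT-1080 fibrosarcoma cells were grown in EME medium with 10% heat-inactivated FCS and 2 mM glutamine at 37 °C, 5% CO2. Cells were seeded at 2 × 10³ per well and left 24 h to attach. Samples were dissolved in DMSO/PBS, with final DMSO below 0.25%, and added at varying concentrations. After 2 h with MTT, formazan was extracted in DMSO and read at 550 nm. IC50 was taken from the mean of four wells.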
(In general: Formazan colour is commonly taken as a measure of viable cells.)
With `C[C@]12CC[C@H](O[C@@H]3O[C@H](CO)[C@@H](O)[C@H](O)[C@H]3O[C@@H]3O[C@H](CO)[C@@H](O)[C@H](O)[C@H]3O)C[C@H]1CC[C@@H]1[C@@H]2CC[C@]2(C)[C@@H](C3=CC(=O)OC3)CC[C@]12O` [DIGITOXIGENIN SOPHOROSIDE], 460 nM corresponded to half-maximal inhibition (IC50).

Compound `C[C@]12CC[C@H](O)C[C@@]1(O)CC[C@@H]1[C@@H]2CC[C@]2(C)[C@@H](C3=CC(=O)OC3)CC[C@]12O` [PERIPLOGENIN] returned an IC50 of 810 nM. This IC50 lies about 1.8-fold higher than the previous one.

Consider `C[C@H]1O[C@@H](O[C@H]2CC[C@@]3(C)[C@H](CC[C@@H]4[C@@H]3CC[C@]3(C)[C@@H](C5=CC(=O)OC5)CC[C@]43O)C2)C[C@@H](O)[C@@H]1O[C@@H]1O[C@H](CO[C@@H]2O[C@H](CO)[C@@H](O)[C@H](O)[C@H]2O)[C@@H](O)[C@H](O)[C@H]1O`, for which half-maximal inhibition (IC50) required 54 nM.

For `C[C@H]1O[C@@H](O[C@H]2CC[C@]3(C)[C@H]4CC[C@]5(C)[C@@H](C6=CC(=O)OC6)CC[C@]5(O)[C@@H]4CC[C@]3(O)C2)C[C@@H](O)[C@@H]1O[C@@H]1O[C@H](CO)[C@@H](O)[C@H](O)[C@H]1O` [CORCHORUSOSIDE C], it took 92 nM to reach half-maximal inhibition (IC50).

`C[C@]12[C@H](CC[C@@H]3[C@@H]1CC[C@]1(C)[C@@H](C4=CC(=O)OC4)CC[C@]31O)C[C@@H](O)C[C@H]2O` [ACOVENOSIGENIN A] displayed an IC50 of 1200 nM.

For `O=c1[nH]cc(F)c(=O)[nH]1` [FLUOROURACIL], it took 3700 nM to reach half-maximal inhibition (IC50).

`COc1cccc2c1C(=O)c1c(O)c3c(c(O)c1C2=O)C[C@@](O)(C(=O)CO)C[C@@H]3O[C@H]1C[C@H](N)[C@H](O)[C@H](C)O1` [DOXORUBICIN] registered an IC50 of 59 nM.

`CO[C@@H]1[C@@H](O)[C@H](O[C@@H]2[C@@H](C)O[C@@H](O[C@H]3CC[C@@]4(C)[C@H](CC[C@@H]5[C@@H]4CC[C@]4(C)[C@@H](C6=CC(=O)OC6)CC[C@]54O)C3)C[C@H]2OC)O[C@H](C)[C@H]1O[C@@H]1O[C@H](CO[C@@H]2O[C@H](CO)[C@@H](O)[C@H](O)[C@H]2O)[C@@H](O)[C@H](O)[C@H]1O` displayed an IC50 of 220 nM.

In turn, `CO[C@@H]1C[C@H](O[C@H]2CC[C@@]3(C)[C@H](CC[C@@H]4[C@@H]3CC[C@]3(C)[C@@H](C5=CC(=O)OC5)CC[C@]43O)C2)O[C@H](C)[C@H]1O[C@@H]1O[C@H](CO[C@@H]2O[C@H](CO)[C@@H](O)[C@H](O)[C@H]2O)[C@@H](O)[C@H](O)[C@H]1O` [ECHUJIN] displayed an IC50 of 55 nM.

`C[C@H]1O[C@@H](O[C@@H]2C[C@H]3CC[C@@H]4[C@H](CC[C@]5(C)[C@@H](C6=CC(=O)OC6)CC[C@]45O)[C@@]3(C)[C@H](O)C2)C[C@@H](O)[C@@H]1O` registered a concentration for half-maximal inhibition (IC50) of 1100 nM.

The compound `C[C@]12CC[C@H](O)C[C@H]1CC[C@@H]1[C@@H]2CC[C@]2(C)[C@@H](C3=CC(=O)OC3)CC[C@]12O` [DIGITOXIGENIN] gave an IC50 of 1500 nM.

Turning to `CC(=O)O[C@@H]1C[C@H](O[C@H]2CC[C@@]3(C)[C@H](CC[C@@H]4[C@@H]3CC[C@]3(C)[C@@H](C5=CC(=O)OC5)CC[C@]43O)C2)O[C@H](C)[C@H]1O[C@@H]1O[C@H](CO[C@@H]2O[C@H](CO)[C@@H](O)[C@H](O)[C@H]2O)[C@@H](O)[C@H](O)[C@H]1O`, the IC50 was determined as 590 nM.

On to `CO[C@@H]1[C@@H](O)[C@H](O[C@H]2CC[C@]3(C)[C@H]4CC[C@]5(C)[C@@H](C6=CC(=O)OC6)CC[C@]5(O)[C@@H]4CC[C@]3(O)C2)O[C@H](C)[C@H]1O[C@@H]1O[C@H](CO)[C@@H](O)[C@H](O)[C@H]1O`, for which the midpoint of inhibition, the IC50, lay at 670 nM.

On to `CO[C@@H]1C[C@H](O[C@H]2CC[C@]3(C)[C@H]4CC[C@]5(C)[C@@H](C6=CC(=O)OC6)CC[C@]5(O)[C@@H]4CC[C@]3(O)C2)O[C@H](C)[C@H]1O` [PERIPLOCYMARIN], for which the IC50 amounted to 96 nM. This IC50 is about 7-fold lower than that of the compound before.

In turn, `C[C@]12CC[C@H](O[C@@H]3O[C@H](CO)[C@@H](O)[C@H](O)[C@H]3O)C[C@@]1(O)CC[C@@H]1[C@@H]2CC[C@]2(C)[C@@H](C3=CC(=O)OC3)CC[C@]12O` [PERIPLOGENIN GLUCOSIDE] had an IC50 of 160 nM.

For the compound `C[C@H]1O[C@@H](O[C@H]2CC[C@]3(C)[C@H]4CC[C@]5(C)[C@@H](C6=CC(=O)OC6)CC[C@]5(O)[C@@H]4CC[C@]3(O)C2)C[C@@H](O)[C@@H]1O`, it took 93 nM to reach half-maximal inhibition (IC50).

`C[C@]12CC[C@H](O[C@@H]3O[C@H](CO[C@@H]4O[C@H](CO)[C@@H](O)[C@H](O)[C@H]4O)[C@@H](O)[C@H](O)[C@H]3O)C[C@H]1CC[C@@H]1[C@@H]2CC[C@]2(C)[C@@H](C3=CC(=O)OC3)CC[C@]12O` [DIGITOXIGENIN GENTIOBIOSIDE]: the IC50 is 1600 nM. This IC50 is about 17-fold higher than that of the compound before.

`CC(=O)O[C@H]1C[C@]2(O)[C@@H]3CC[C@@H]4C[C@@H](O[C@H]5C[C@@H](O)[C@H](O[C@@H]6O[C@H](CO)[C@@H](O)[C@H](O)[C@H]6O)[C@@H](C)O5)CC[C@]4(C)[C@H]3CC[C@]2(C)[C@H]1C1=CC(=O)OC1` [SUBALPINOSIDE]: the IC50 came out at 180 nM.

Broadly, the IC50 is the concentration that gives 50% inhibition. Read a high IC50 as weaker potency in that assay.
